pIC50: −log10 of the molar value. Calls of active or inactive are those of the source. The rule behind the calls is not given here.

Assay [1] relates to PC-3. Description: (§1) Cytotoxicity against human PC3 cells assessed as growth inhibition at 50 uM. It is filed as functional. The method, boiled down:
(§2)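 Growth inhibition calculated from absorbance as 100 − (sample absorbance / vehicle absorbance × 100).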

The test system of assay [2] is MCF7. Put plainly: Cytotoxicity against human MCF7 cells as growth inhibition at 50 uM. As to conditions: for inhibition of growth at 50 µM: read-out: GI. It is filed as functional. The method, boiled down:
as §2

Assay [3] relates to SK-LU-1. Description: (§3) Cytotoxicity against human SKLU1 cells as growth inhibition at 50 uM. The assay is classed as functional. The method, boiled down: as §2
The target of assay [4] is T1, 3-oxo-5-alpha-steroid 4-dehydrogenase 1 (Rattus norvegicus, UniProt P24008).
T1 sequence (P24008 whole entry): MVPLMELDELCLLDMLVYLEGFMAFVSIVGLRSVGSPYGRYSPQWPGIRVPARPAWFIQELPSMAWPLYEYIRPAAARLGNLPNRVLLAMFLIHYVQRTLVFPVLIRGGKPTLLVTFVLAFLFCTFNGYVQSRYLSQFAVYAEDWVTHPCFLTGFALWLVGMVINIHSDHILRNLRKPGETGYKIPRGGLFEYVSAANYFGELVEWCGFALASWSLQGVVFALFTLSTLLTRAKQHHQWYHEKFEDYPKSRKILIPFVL
Put plainly: Inhibition of rat liver type 1 5alpha-reductase assessed as transformation of testosterone to dihydrotestosterone. The note with it: for pIC50: read-out: IC50. The method, boiled down: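 Enzyme source: liver microsomes from overnight-fasted adult rats (8-month, 500 g), prepared in buffer A (20 mM sodium phosphate pH 6.5, 0.32 M sucrose, 0.1 mM DTT) at 4 °C, resuspended at 20 mg protein/mL. Inhibitors at 1 × 10⁻¹⁰ to 10⁻⁴ M. Radiolabelled T→DHT conversion quantified from TLC-plate radioactivity. IC50 taken from inhibition curves.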

The target of assay [5] is T2, 3-oxo-5-alpha-steroid 4-dehydrogenase 2 (Homo sapiens, UniProt P31213).
T2 sequence (P31213 whole entry): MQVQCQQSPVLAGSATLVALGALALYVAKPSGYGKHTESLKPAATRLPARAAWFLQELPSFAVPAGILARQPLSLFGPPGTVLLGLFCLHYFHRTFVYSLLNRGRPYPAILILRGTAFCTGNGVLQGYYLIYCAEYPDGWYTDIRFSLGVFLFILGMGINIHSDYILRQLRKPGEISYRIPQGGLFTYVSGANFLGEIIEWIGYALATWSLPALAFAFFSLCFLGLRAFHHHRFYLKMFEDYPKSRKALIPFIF
Put plainly: Inhibition of human prostate type 2 5alpha-reductase assessed as transformation of testosterone to dihydrotestosterone. The assay is classed as tissue-based, Prostate gland. As to conditions: for pIC50: read-out: IC50. The method, boiled down: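 Enzyme source: normal prostate from a person, homogenized in buffer A (20 mM sodium phosphate pH 6.5, 0.32 M sucrose, 0.1 mM DTT), pelleted at 1500 × g, resuspended at 5 mg protein/mL. Inhibitors at 1 × 10⁻¹⁰ to 10⁻⁴ M. Radiolabelled T→DHT conversion quantified by TLC lane radioactivity against total plate radioactivity. IC50 taken from inhibition curves.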

For assay [6], the target named is T3, Androgen receptor (Rattus norvegicus, UniProt P15207).
T3 sequence (P15207 whole entry): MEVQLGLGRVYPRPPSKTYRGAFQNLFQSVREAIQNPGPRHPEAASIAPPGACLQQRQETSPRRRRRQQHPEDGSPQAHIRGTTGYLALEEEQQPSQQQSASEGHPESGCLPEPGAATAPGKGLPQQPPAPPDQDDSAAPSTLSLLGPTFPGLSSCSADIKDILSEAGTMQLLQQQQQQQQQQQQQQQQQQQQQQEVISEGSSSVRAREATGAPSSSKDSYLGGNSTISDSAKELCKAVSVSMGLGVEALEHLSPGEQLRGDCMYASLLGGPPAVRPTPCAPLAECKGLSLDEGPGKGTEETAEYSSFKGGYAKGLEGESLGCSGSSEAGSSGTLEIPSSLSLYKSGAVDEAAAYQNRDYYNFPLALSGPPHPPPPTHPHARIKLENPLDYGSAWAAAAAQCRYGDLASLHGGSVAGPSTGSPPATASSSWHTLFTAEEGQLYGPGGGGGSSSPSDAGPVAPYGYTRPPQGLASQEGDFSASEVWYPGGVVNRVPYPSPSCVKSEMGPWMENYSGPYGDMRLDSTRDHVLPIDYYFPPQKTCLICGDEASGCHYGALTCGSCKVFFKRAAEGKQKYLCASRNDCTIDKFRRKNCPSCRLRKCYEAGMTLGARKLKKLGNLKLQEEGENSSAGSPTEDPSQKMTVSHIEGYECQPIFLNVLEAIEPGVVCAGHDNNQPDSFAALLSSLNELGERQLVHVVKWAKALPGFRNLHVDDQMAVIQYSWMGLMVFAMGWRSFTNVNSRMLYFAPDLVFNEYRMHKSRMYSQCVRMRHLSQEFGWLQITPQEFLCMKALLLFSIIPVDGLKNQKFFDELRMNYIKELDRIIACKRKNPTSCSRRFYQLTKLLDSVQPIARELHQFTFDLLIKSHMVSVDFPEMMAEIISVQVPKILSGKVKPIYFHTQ
Description: Displacement of [3H}-MIB from rat prostate cytosol androgen receptor assessed as relative binding affinity.

The test system of assay [7] is Syrian golden hamster. Put plainly: Increase of diameter of pigmented spot of flank organs in gonadectomized golden hamster at 2 mg/kg, sc qd for 6 days co-administered with 1 mg/kg of testosterone (reference value: 2.03 +/- 0.63 millimeter). The assay is classed as functional, Mesocricetus auratus.
For assay [8], the system named is Syrian golden hamster. Description: Increase of prostate weight in gonadectomized golden hamster at 2 mg/kg, sc qd for 6 days co-administered with 1 mg/kg of testosterone (reference value: 50.4 +/- 9.9 mg). It is filed as functional, Mesocricetus auratus, Prostate gland.
Assay [9] concerns Syrian golden hamster. Description: Increase of seminal vesicles weight in gonadectomized golden hamster at 2 mg/kg, sc qd for 6 days co-administered with 1 mg/kg of testosterone (reference value: 96.11 +/- 12.5 mg). The assay is classed as functional, Mesocricetus auratus.
A short description of assay [10]: as §1. The assay is classed as functional. As to conditions: PC-3, read-out: GI. The method, boiled down:
as §2

The nature of assay [11]: as §3. It is filed as functional. The note with it: SK-LU-1, read-out: GI. The method, boiled down:
as §2

Take `C[C@]12CC[C@H](OC(=O)C3CCC3)CC1=CC[C@@H]1[C@@H]2CC[C@]2(C)C(C(=O)Cn3cncn3)=CC[C@@H]12`: the “growth inhibition (GI)” value in [1], in assay [2] and in assay [3] was “inactive” throughout. Moreover, the IC50 entry in assay [4], in [5] and in assay [6] was “Not Active” in each case. Also, the Activity in [7] came out at 2.14 mm; in assay [8] it was 100 mg; in assay [9], 130 mg.

With `C[C@]12CC[C@H](O)CC1=CC[C@@H]1[C@@H]2CC[C@]2(C)C(C(=O)Cn3cncn3)=CC[C@@H]12`, the figures for the inhibition of growth at 50 µM in [10], in assay [2] and in [11] were 61.3%, 62.1% and 88.9%, respectively. The IC50 entry in assay [4], in assay [5] and in [6] was “Not Active” each time. Further, the Activity in assay [7] turned out to be 3.05 mm; in assay [8] it was 89 mg; in [9] it was 163.33 mg.

In the case of `C[C@]12CC[C@H](OC(=O)C3CCCCC3)CC1=CC[C@@H]1[C@@H]2CC[C@]2(C)C(C(=O)Cn3cncn3)=CC[C@@H]12`, the “growth inhibition (GI)” value in [1], in assay [2] and in assay [3] was “inactive” in each case. The IC50 result in assay [4], in [5] and in [6] was “Not Active” each time. Besides, the Activity came to 3 mm in [7], 88 mg in assay [8] and 150 mg in assay [9].

Turning to `CCC(=O)O[C@H]1CC[C@@]2(C)C(=CC[C@@H]3[C@@H]2CC[C@]2(C)C(C(=O)Cn4cncn4)=CC[C@@H]32)C1`, the “growth inhibition (GI)” value in assay [1] is “inactive”. In addition, the inhibition of growth at 50 µM came out at 5.9% in assay [2] and 8.8% in assay [11]. For the same compound, in assay [4], the pIC50 was 7.06. Besides, the IC50 result in [5] and in [6] was “Not Active” in each case. In addition, the Activity in assay [7] stood at 2.79 mm; in assay [8], 89.55 mg; in assay [9], 157.08 mg.

As for `CCCCC(=O)O[C@H]1CC[C@@]2(C)C(=CC[C@@H]3[C@@H]2CC[C@]2(C)C(C(=O)Cn4cncn4)=CC[C@@H]32)C1`, the inhibition of growth at 50 µM is 38.2% in assay [10], 38.5% in assay [2] and 20.2% in assay [11]. Also, the pIC50 in assay [4] was 6.49. Moreover, the IC50 result in assay [5] and in assay [6] was “Not Active” in each case. Also, the figures for the Activity in assay [7], in assay [8] and in assay [9] were 3.71 mm, 82.3 mg and 180.03 mg, respectively.

On to `C[C@]12CC[C@H](OC(=O)C3CCCCCC3)CC1=CC[C@@H]1[C@@H]2CC[C@]2(C)C(C(=O)Cn3cncn3)=CC[C@@H]12`, for which the “growth inhibition (GI)” value in assay [1], in [2] and in assay [3] was “inactive” in each case. The IC50 entry in assay [4] and in assay [6] was “Not Active” in each case. For the same compound, the Activity in assay [7] stood at 4.45 mm; in [8], 78.2 mg; in assay [9] it was 203.98 mg.

In the case of `C[C@]12CC[C@H](OC(=O)C3CC3)CC1=CC[C@@H]1[C@@H]2CC[C@]2(C)C(C(=O)Cn3cncn3)=CC[C@@H]12`, the “growth inhibition (GI)” value in [1], in assay [2] and in [3] was “inactive” each time. The IC50 entry in assay [4] and in assay [6] was “Not Active” each time. Besides, the pIC50 in assay [5] was 3.93. The Activity in assay [7] stood at 2.88 mm; in assay [8], 107.48 mg; in [9], 180.3 mg.

In the case of `CC(=O)O[C@H]1CC[C@@]2(C)C(=CC[C@@H]3[C@@H]2CC[C@]2(C)C(C(=O)Cn4cncn4)=CC[C@@H]32)C1`, the inhibition of growth at 50 µM in assay [10] came to 56.2%; in [2], 59.4%; in [11], 74.8%. The IC50 entry in [4] and in [6] was “Not Active” each time. The pIC50 in [5] is 4.00. Besides, the Activity in [7] came out at 2.9 mm; in assay [8], 87.65 mg; in assay [9], 216.075 mg.

`CCCCCC(=O)O[C@H]1CC[C@@]2(C)C(=CC[C@@H]3[C@@H]2CC[C@]2(C)C(C(=O)Cn4cncn4)=CC[C@@H]32)C1`: the inhibition of growth at 50 µM is 16.9% in assay [10], 14.4% in [2] and 6.4% in assay [11]. Further, the pIC50 in assay [4] was 4.00. In addition, the IC50 result in [5] and in assay [6] was “Not Active” each time. Further, the Activity in assay [7] is recorded as 2.8 mm; in assay [8], 86.9 mg; in assay [9], 200 mg.

For `CCCC(=O)O[C@H]1CC[C@@]2(C)C(=CC[C@@H]3[C@@H]2CC[C@]2(C)C(C(=O)Cn4cncn4)=CC[C@@H]32)C1`, the results for the inhibition of growth at 50 µM in assay [10], in [2] and in assay [11] were 9.2%, 25.6% and 15.6%, respectively. For the same compound, the IC50 result in assay [4], in assay [5] and in assay [6] was “Not Active” throughout. Also, the values for the Activity in assay [7], in assay [8] and in assay [9] were 2.71 mm, 81.3 mg and 138.9 mg, respectively.

In the case of `C[C@]12CC[C@H](OC(=O)C3CCCC3)CC1=CC[C@@H]1[C@@H]2CC[C@]2(C)C(C(=O)Cn3cncn3)=CC[C@@H]12`, the “growth inhibition (GI)” value in [1], in [2] and in assay [3] was “inactive” each time. The IC50 result in assay [4], in assay [5] and in assay [6] was “Not Active” throughout. Moreover, the Activity was 2.8 mm in assay [7], 97 mg in assay [8] and 120 mg in assay [9].

For `CC(=O)N1CCN(c2ccc(OCC3COC(Cn4ccnc4)(c4ccc(Cl)cc4Cl)O3)cc2)CC1` (stereo unspecified) [KETOCONAZOLE], the inhibition of growth at 50 µM in assay [10] was found to be 88.5%; in assay [2] it was 95.2%; in assay [11], 73.4%.

These data come from ChEMBL document CHEMBL3734650, “Synthesis and activity of novel 16-dehydropregnenolone acetate derivatives as inhibitors of type 1 5α-reductase and on cancer cell line SK-LU-1” (Bioorg Med Chem, 2015).
